Consider 3 molecules from ChEMBL document CHEMBL1781963, “Discovery of novel hepatoselective HMG-CoA reductase inhibitors for treating hypercholesterolemia: a bench-to-bedside case study on tissue selective drug distribution” (Bioorg Med Chem Lett, 2011).

For series [1], the system named is Homo sapiens. The experiment in a line: Inhibition of HMG-CoA reductase in human assessed as decrease in AUC (0 to 24 hrs) of mevalonate level in plasma at 10 mg administered qd for 14 days relative to control. It is filed as functional.
The test system of series [2] is Homo sapiens. The experiment in a line: Inhibition of HMG-CoA reductase in human assessed as decrease in LDL-cholesterol level in plasma at 10 mg administered qd for 14 days relative to control. It is filed as functional.
The nature of series [3]: Terminal half life in human plasma at 120 mg administered as single dose. It is filed as ADME, cell-free. The note with it: read-out: beta t1/2 (converted).
The test system of another series is Syrian golden hamster. The experiment in a line: Inhibition of cholesterol synthesis in golden syrian hamster assessed as reduction of [14C]-cholesterol level at 10 mg/kg, po followed by 3 hrs after treated with 80 uCi, ip of [14C]-sodium acetate measured after 5 hrs by liquid scintillation counting relative to control. As to conditions: Mesocricetus auratus. Type of series: functional. The gist of the method:
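Separate hamster groups dosed po at 10 mg/kg at t = 0 h. 14C sodium acetate ip at t = 3 h, blood 14C cholesterol at t = 5 h. Percent change vs untreated controls, n = 8/group.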

For series [4], the system named is Homo sapiens. The experiment in a line: Inhibition of HMG-CoA reductase in human assessed as decrease in AUC (0 to 24 hrs) of mevalonate level in plasma at 3 mg administered as single dose relative to control. Type of series: functional.
A further series concerns L6. The experiment in a line: Inhibition of cholesterol synthesis in rat L6 cells assessed as reduction of [14C]-cholesterol level using [14C]-acetic acid preincubated for 3 hrs before addition of [14C]-acetic acid by scintillation counting. Type of series: functional, cell-based. The gist of the method:
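Cholesterol synthesis inhibition measured in rat hepatocytes and rat myocyte cell line, giving IC50 for each. Mean ± SEM of n ≥ 2 independent determinations.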

Series [5] is described as follows: Cmax in human plasma at 10 mg administered as single dose. Type of series: ADME, organism-based. On the set-up: dose 10 mg. The gist of the method: (§1)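 Phase 1 single ascending oral dose in healthy volunteers, about 5–6 subjects per dose. Total plasma drug Cmax and AUC(0-∞) were measured. Free-drug exposures were derived using plasma protein binding.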
Series [6] deals with Plasma. The experiment in a line: fCmax in human plasma at 320 mg administered as single dose. It is filed as ADME, cell-free. The procedure, abridged: (§2)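 Phase 1 single ascending oral dose in healthy volunteers, with N per dose group. Total plasma Cmax and AUC(0-∞) were measured. Free-drug exposures were derived from these using plasma protein binding (human plasma fu measured at 0.5 μg/mL).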

Series [7] can be described thus: AUC (0 to infinity) in human plasma at 320 mg administered as single dose. Type of series: ADME, cell-free. On the set-up: dose 320 mg, time infinity. The procedure, abridged: as §1
The subject of series [8] is Plasma. The experiment in a line: fAUC (0 to infinity) in human plasma at 320 mg administered as single dose. Type of series: ADME, cell-free. The gist of the method: as §2
A short description of series [9]: Terminal half life in human plasma at 320 mg administered as single dose. It is filed as ADME, cell-free. The note with it: read-out: beta t1/2 (converted).
Series [10] deals with Homo sapiens. The experiment in a line: Inhibition of HMG-CoA reductase in human assessed as decrease in AUC (0 to 24 hrs) of mevalonate level in plasma at 10 mg administered as single dose relative to control. Type of series: functional.
The nature of series [11]: Terminal half life in human plasma at 240 mg administered as single dose. Type of series: ADME, cell-free. As to conditions: read-out: beta t1/2 (converted).
Series [12] has as its system Homo sapiens. The experiment in a line: Inhibition of HMG-CoA reductase in human assessed as decrease in AUC (0 to 24 hrs) of mevalonate level in plasma at 120 mg administered as single dose relative to control. Type of series: functional.
Series [13] concerns Plasma. The experiment in a line: fCmax in human plasma at 10 mg administered as single dose. It is filed as ADME, cell-free. The gist of the method: as §2
In series [14] the test system is Homo sapiens. The experiment in a line: Inhibition of HMG-CoA reductase in human assessed as decrease in AUC (0 to 72 hrs) of mevalonate level in plasma at 10 mg administered as single dose relative to control. It is filed as functional.
In series [15] the test system is Homo sapiens. The experiment in a line: Inhibition of HMG-CoA reductase in human assessed as decrease in AUC (0 to 24 hrs) of mevalonate level in plasma at 240 mg administered as single dose relative to control. It is filed as functional.
For series [16], the system named is Plasma. The experiment in a line: fCmax in human plasma at 80 mg administered as single dose. Type of series: ADME, cell-free. The gist of the method:
as §2

In series [17] the test system is Homo sapiens. The experiment in a line: Inhibition of HMG-CoA reductase in human assessed as decrease in AUC (0 to 24 hrs) of mevalonate level in plasma at 1 mg administered as single dose relative to control. It is filed as functional.
The test system of series [18] is Plasma. The experiment in a line: fCmax in human plasma at 160 mg administered as single dose. It is filed as ADME, cell-free. The procedure, abridged:
as §2

The subject of series [19] is Plasma. The experiment in a line: fAUC (0 to infinity) in human plasma at 160 mg administered as single dose. It is filed as ADME, cell-free. The gist of the method:
as §2

In series [20] the test system is Homo sapiens. The experiment in a line: Inhibition of HMG-CoA reductase in human assessed as decrease in AUC (0 to 72 hrs) of mevalonate level in plasma at 80 mg administered as single dose relative to control. It is filed as functional.
Series [21] has as its system Plasma. The experiment in a line: fCmax in human plasma at 5 mg administered as single dose. It is filed as ADME, cell-free. The procedure, abridged:
as §2

Series [22] deals with Plasma. The experiment in a line: fCmax in human plasma at 1 mg administered as single dose. It is filed as ADME, cell-free. The procedure, abridged: as §2
Series [23] deals with Homo sapiens. The experiment in a line: Inhibition of HMG-CoA reductase in human assessed as decrease in AUC (0 to 72 hrs) of mevalonate level in plasma at 5 mg administered as single dose relative to control. Type of series: functional.
The nature of series [24]: AUC (0 to infinity) in human plasma at 1 mg administered as single dose. It is filed as ADME, cell-free. On the set-up: dose 1 mg, time infinity. The gist of the method: as §1
Series [25] is described as follows: Cmax in human plasma at 80 mg administered as single dose. It is filed as ADME, organism-based. On the set-up: dose 80 mg. The gist of the method: as §1
Series [26] deals with Plasma. The experiment in a line: fAUC (0 to infinity) in human plasma at 20 mg administered as single dose. Type of series: ADME, cell-free. The procedure, abridged: as §2
Series [27] has as its system Homo sapiens. The experiment in a line: Inhibition of HMG-CoA reductase in human assessed as decrease in AUC (0 to 72 hrs) of mevalonate level in plasma at 1 mg administered as single dose relative to control. It is filed as functional.
For series [28], the system named is Homo sapiens. The experiment in a line: Inhibition of HMG-CoA reductase in human assessed as decrease in AUC (0 to 24 hrs) of mevalonate level in plasma at 20 mg administered as single dose relative to control. Type of series: functional.
In series [29] the test system is Plasma. The experiment in a line: fAUC (0 to infinity) in human plasma at 1 mg administered as single dose. Type of series: ADME, cell-free.
The subject of series [30] is Plasma. The experiment in a line: fCmax in human plasma at 20 mg administered as single dose. It is filed as ADME, cell-free. The gist of the method: as §2
The test system of series [31] is Homo sapiens. The experiment in a line: Inhibition of HMG-CoA reductase in human assessed as decrease in AUC (0 to 24 hrs) of mevalonate level in plasma at 80 mg administered as single dose relative to control. Type of series: functional.
Series [32] is described as follows: Terminal half life in human plasma at 160 mg administered as single dose. It is filed as ADME, cell-free. As to conditions: read-out: beta t1/2 (converted).
The nature of series [33]: AUC (0 to infinity) in human plasma at 80 mg administered as single dose. It is filed as ADME, cell-free. On the set-up: dose 80 mg, time infinity. The gist of the method:
as §1

The test system of series [34] is Homo sapiens. The experiment in a line: Inhibition of HMG-CoA reductase in human assessed as decrease in AUC (0 to 24 hrs) of mevalonate level in plasma at 160 mg administered as single dose relative to control. Type of series: functional.
Series [35] deals with Plasma. The experiment in a line: fAUC (0 to infinity) in human plasma at 5 mg administered as single dose. It is filed as ADME, cell-free. The gist of the method: as §2
Series [36] is described as follows: Cmax in human plasma at 160 mg administered as single dose. Type of series: ADME, organism-based. On the set-up: dose 160 mg. The gist of the method: as §1
Series [37] in a line: Cmax in human plasma at 1 mg administered as single dose. On the set-up: dose 1 mg. Type of series: ADME, organism-based. The gist of the method:
as §1

Series [38] is described as follows: AUC (0 to infinity) in human plasma at 20 mg administered as single dose. Type of series: ADME, cell-free. On the set-up: dose 20 mg, time infinity. The procedure, abridged:
as §1

The nature of series [39]: Cmax in human plasma at 5 mg administered as single dose. On the set-up: dose 5 mg. It is filed as ADME, organism-based. The gist of the method: as §1
A short description of series [40]: AUC (0 to infinity) in human plasma at 160 mg administered as single dose. Type of series: ADME, cell-free. On the set-up: dose 160 mg, time infinity. The gist of the method:
as §1

A short description of series [41]: Terminal half life in human plasma at 20 mg administered as single dose. Type of series: ADME, cell-free. The note with it: read-out: beta t1/2 (converted).

pIC50: −log10 of the molar value.

For `CC(C)c1nc(N(C)S(C)(=O)=O)nc(-c2ccc(F)cc2)c1/C=C/[C@@H](O)C[C@@H](O)CC(=O)O` [ROSUVASTATIN], the “inhibition (INH)” value worked out at 29.9% in the series with Homo sapiens [1] and 41.3% with Homo sapiens [2].

On to `O=C([O-])C[C@H](O)C[C@H](O)CCn1c(-c2ccc(F)cc2)nc(C(=O)NCc2cccc(F)c2)c1C1CC1.[Na+]`, for which the values for the half-life in series [3], in series [9] and in [11] were 184 min, 442 min and 244 min, respectively. The inhibition in vivo at 10 mg/kg in the series on Syrian golden hamster was -43%. Further, the “inhibition (INH)” value in the series on Homo sapiens [4] is reported as -5%; in the series with Homo sapiens [10], -25%; with Homo sapiens [12], -46%; in the series with Homo sapiens [14], -13%; in the series with Homo sapiens [15] it was -56%. Further, the pIC50 in the series with L6 was 6.35. The highest level in series [5] (Cmax) was 0.355 ng/mL. For the same molecule, the figures for the fCmax with Plasma [6] and in the series with Plasma [13] were 12.8 ng/mL and 0.1 ng/mL, respectively. In addition, in [7], the AUC(0-inf) was found to be 36 ng·h/mL. The molecule further came in with a fAUC in the series on Plasma [8] of 10.4 ng·h/mL.

For `Cc1ccc(CNC(=O)c2nn(-c3ccc(F)cc3)c(CC[C@@H](O)C[C@@H](O)CC(=O)O)c2C(C)C)cc1`, the fCmax came out at 228 ng/mL with Plasma [16]; 347 ng/mL in the series on Plasma [18]; 10 ng/mL in the series with Plasma [21]; 1.71 ng/mL with Plasma [22]; 37.7 ng/mL with Plasma [30]. Besides, the “inhibition (INH)” value is -16% in the series on Homo sapiens [17]; -29% in the series on Homo sapiens [20]; 3% with Homo sapiens [23]; -8% in the series with Homo sapiens [27]; -34% with Homo sapiens [28]; -65% with Homo sapiens [31]. In addition, in the series on Homo sapiens [34], the “inhibition (INH)” value was -55%. Besides, the fAUC in the series on Plasma [19] was determined as 1280 ng·h/mL; with Plasma [26], 98.4 ng·h/mL; in the series on Plasma [29], 4 ng·h/mL; in the series with Plasma [35], 22.1 ng·h/mL. Moreover, the AUC(0-inf) in series [24] came to 78.5 ng·h/mL; in series [33] it was 11800 ng·h/mL; in series [38] it was 1930 ng·h/mL; in [40] it was 25000 ng·h/mL. Also, the Cmax was found to be 4480 ng/mL in [25], 6810 ng/mL in series [36], 33.5 ng/mL in series [37] and 196 ng/mL in [39]. Moreover, the half-life in series [32] was 532 min; in series [41] it was 316 min.

A word on the inhibition in vivo: it is the drop in the measured response relative to a control, in per cent. A word on the pIC50: it is the negative decadic logarithm of the IC50, by convention in mol/L. By Cmax is commonly meant the maximum level reached in the sampled fluid or tissue. In general, AUC(0-inf) refers to the area under the concentration-time curve extrapolated to infinity.
